One block for each molecule: values may come before it.
What was measured:
[1] = Inhibitory activity against CDK1/Cyclin B from starfish oocytes; set-up: species or system Marthasterias glacialis; conditions: oocyte
Procedure, shortened: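 Starfish oocyte (M phase) CDK1/cyclin B, affinity-purified on p9CKShs1-sepharose. Buffer C (25 mM Mops pH 7.2, β-glycerophosphate, p-nitrophenyl phosphate, EGTA, 15 mM MgCl2, DTT, vanadate, phenyl phosphate), 1 mg/mL histone H1, 15 µM [γ-33P]ATP, 10 min at 30 °C. Read by P81 phosphocellulose binding, washing and scintillation counting; activity as percent of uninhibited control, DMSO controls.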

[2] = biological target: Cyclin-dependent kinase 5/CDK5 activator 1 (Homo sapiens, UniProt Q00535); assay: Inhibitory activity against CDK5/p25; type: protein-complex assay
Procedure, shortened: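 Recombinant mammalian CDK5 and p25, expressed in E. coli as GST fusions, glutathione-agarose purified and mixed in equal amounts. Assayed in buffer C pH 7.2 with 1 mg/mL histone H1 and 15 µM [γ-33P]ATP, 10 min at 30 °C. P81 filter binding and scintillation counting; activity as percent of maximal activity without inhibitor.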

CEM/C2 = assay: Cytotoxicity against camptothecin-resistant human leukemic CEMC2 cell line; type: functional, cell-based
Procedure, shortened: (§1)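 Human leukemia cells (CEM, or topoisomerase I-deficient CEM/C2) grown at 37 °C, 5% CO2 in RPMI 1640 with 10% FBS, glucose, HEPES, pyruvate and antibiotics. 2 × 10^4 exponentially growing cells seeded with graded drug concentrations, 72 h at 37 °C. Tetrazolium dye (CellTiter 96 aqueous one-solution) added for a further 2 h, absorbance read at 492 nm; IC50 reported.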

CCRF-CEM = assay: Cytotoxicity against human leukemic CEM cell line; type: functional, cell-based; procedure, shortened: as §1
[3] = biological target: Glycogen synthase kinase-3 (Homo sapiens, UniProt P49840+P49841); assay: Inhibitory activity against GSK3 from porcine brain; set-up: species or system Sus scrofa; conditions: target entry is the homologue from another species
Procedure, shortened: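 GSK-3α/β purified from porcine brain on immobilized axin, diluted 1/100 in BSA/DTT. Buffer A (25 mM Tris-HCl pH 7.5, 10 mM MgCl2, EGTA, DTT, 50 µg/mL heparin), GS-1 peptide substrate (5 µL of 40 µM), 15 µM [γ-33P]ATP, 30 min at 30 °C. P81 phosphocellulose filters washed in dilute phosphoric acid and counted; activity relative to no-inhibitor control.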

Sequence of Cyclin-dependent kinase 5/CDK5 activator 1 (Q00535 whole entry, the tested form may be a part): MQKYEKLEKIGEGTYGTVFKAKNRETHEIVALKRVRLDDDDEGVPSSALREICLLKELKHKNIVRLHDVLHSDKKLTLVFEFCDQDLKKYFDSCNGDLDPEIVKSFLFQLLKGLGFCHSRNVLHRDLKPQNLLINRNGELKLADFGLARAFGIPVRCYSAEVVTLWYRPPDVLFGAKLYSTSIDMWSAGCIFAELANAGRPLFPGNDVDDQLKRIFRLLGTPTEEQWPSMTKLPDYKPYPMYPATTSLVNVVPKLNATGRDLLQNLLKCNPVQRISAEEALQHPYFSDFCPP
Sequence of Cyclin-dependent kinase 5/CDK5 activator 1 (Q15078 whole entry, further chain, the tested form may be a part): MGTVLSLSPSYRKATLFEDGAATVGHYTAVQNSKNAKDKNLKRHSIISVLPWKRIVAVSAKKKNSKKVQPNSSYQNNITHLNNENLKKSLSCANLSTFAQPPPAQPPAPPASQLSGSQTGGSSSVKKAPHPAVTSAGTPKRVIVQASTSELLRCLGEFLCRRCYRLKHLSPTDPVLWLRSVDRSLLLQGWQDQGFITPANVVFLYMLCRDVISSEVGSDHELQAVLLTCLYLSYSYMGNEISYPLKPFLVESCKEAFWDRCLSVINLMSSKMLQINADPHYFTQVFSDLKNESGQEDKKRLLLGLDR

IC50 [2]: > 10 µM
SMILES: O=C1c2c(c3c4ccccc4[nH]c3c3ccccc23)C(=O)N1C(CO)CO
IC50 [1]: > 10 µM
IC50 (CEM/C2): 4.95 µM
IC50 (CCRF-CEM): 3.71 µM

IC50 [2]: > 10 µM
SMILES: O=C1c2c(c3c4ccccc4[nH]c3c3ccccc23)C(=O)N1CCc1c[nH]cn1
IC50 [1]: > 10 µM
IC50 (CEM/C2): 2.92 µM
IC50 (CCRF-CEM): 1.58 µM

IC50 [2]: > 10 µM
SMILES: CN1C(=O)c2c(c3c4ccccc4[nH]c3c3ccccc23)C1=O
IC50 [1]: > 10 µM
IC50 (CEM/C2): > 100 µM
IC50 (CCRF-CEM): > 100 µM

IC50 [2]: > 10 µM
SMILES: CN(C)CCN1C(=O)c2c(c3c4ccccc4[nH]c3c3ccccc23)C1=O
IC50 [1]: > 10 µM
IC50 (CEM/C2): 0.335 µM
IC50 (CCRF-CEM): 0.11 µM

IC50 [2]: > 10 µM
SMILES: O=C1OC(=O)c2c1c1ccccc1c1[nH]c3ccccc3c21
IC50 [1]: > 10 µM
IC50 (CEM/C2): > 50 µM
IC50 (CCRF-CEM): > 25 µM

IC50 [2]: > 10 µM
SMILES: O=C1c2c(c3c4cc(O)ccc4[nH]c3c3ccccc23)C(=O)N1CCc1c[nH]cn1
IC50 [1]: > 10 µM
IC50 (CEM/C2): 1.9 µM
IC50 (CCRF-CEM): 0.715 µM

IC50 [2]: 8.5 µM
IC50 [3]: 20 µM
SMILES: O=C1NC(=O)c2c1c1ccccc1c1[nH]c3ccccc3c21
IC50 [1]: 80 µM
IC50 (CEM/C2): > 100 µM
IC50 (CCRF-CEM): > 100 µM

Second part, the molecule before the results:

SMILES: O=C1OC(=O)c2c1c1ccccc1c1[nH]c3ccc(O)cc3c21
IC50 [1]: > 10 µM
IC50 [2]: > 10 µM
IC50 (CEM/C2): 32.3 µM
IC50 (CCRF-CEM): 14.7 µM

SMILES: O=C1c2c(c3c4cc(O)ccc4[nH]c3c3ccccc23)C(=O)N1C(CO)CO
IC50 [1]: > 10 µM
IC50 [2]: > 10 µM
IC50 (CEM/C2): 4.96 µM
IC50 (CCRF-CEM): 2.84 µM

SMILES: O=C1NC(=O)c2c1c1ccccc1c1[nH]c3ccc(O)cc3c21
IC50 [1]: 0.58 µM
IC50 [2]: 0.25 µM
IC50 (CEM/C2): > 25 µM
IC50 (CCRF-CEM): > 25 µM
IC50 [3]: 0.46 µM

SMILES: CN(C)CCN1C(=O)c2c(c3c4cc(O)ccc4[nH]c3c3ccccc23)C1=O
IC50 [1]: > 10 µM
IC50 [2]: > 10 µM
IC50 (CEM/C2): 0.0187 µM
IC50 (CCRF-CEM): 0.0122 µM

SMILES: CN1C(=O)c2c(c3c4cc(O)ccc4[nH]c3c3ccccc23)C1=O
IC50 [1]: > 10 µM
IC50 [2]: > 10 µM
IC50 (CEM/C2): 4.17 µM
IC50 (CCRF-CEM): 1.64 µM
